Laboratory results: publication PMC3249179 (European Journal of Clinical Pharmacology, 2011)
Like-named read-outs stand apart in the source and are kept apart here. Marks after values point to notes of the source that are not given here.

Experiments:
[1] = clinical doses of PRX (20–30 mg q.d.); cited from earlier work
CYP3A4 [2] = details: coadministration of FLV (100 mg q.d.); cited from earlier work
CYP2D6 [3] = details: coadministration of FLV (100 mg q.d.); cited from earlier work
CYP3A4 [4] = test system: CYP3A4; set-up: species or system healthy Japanese male volunteers; details: FLV 100 mg/day, calculated from APZ CL/F
[5] = cited from earlier work
[6] = type: in vivo, healthy Japanese male volunteers; details: for AUC ratio (period II/period I) / Cmax ratio (period II/period I) / t1/2,z ratio (period II/period I) / tmax difference (period II − period I) / CL/F ratio (period II/period I): APZ + PRX vs APZ alone; for AUC ratio (period II/period I) / Cmax ratio (period II/period I) / t1/2,z ratio (period II/period I) / CL/F ratio (period II/period I): geometric mean ratio; for tmax difference (period II − period I): mean difference
[7] = type: in vivo, healthy Japanese male volunteers; details: for AUC ratio (period II/period I) / Cmax ratio (period II/period I) / t1/2,z ratio (period II/period I) / tmax difference (period II − period I) / CL/F ratio (period II/period I): APZ + FLV vs APZ alone; for AUC ratio (period II/period I) / Cmax ratio (period II/period I) / t1/2,z ratio (period II/period I) / CL/F ratio (period II/period I): geometric mean ratio; for tmax difference (period II − period I): mean difference
Procedure, shortened: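 Healthy Japanese men aged 20–40 y (BMI 18.5–25.0), CYP2D6-genotyped from blood DNA; 7 per genotype randomly selected. Period I: 3 mg APZ tablet orally, fasting; 34-day washout. Fluvoxamine pretreatment 6 days, then APZ given at SSRI steady state, fluvoxamine continued 14 days. Heparinized plasma sampled predose to 336 h, stored −20°C; APZ and DAPZ by LC-MS/MS. Mean ± SD; per-subject period II/I GMR.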

[8] = APZ 3 mg with CYP3A4 inhibitor itraconazole 100 mg; Japanese EM subjects; cited from earlier work
CYP2D6 [9] = assay: Calculation of the contribution of CYP2D6 to APZ metabolism; set-up: species or system healthy Japanese male volunteers; details: before CYP inhibition
[10] = CYP2D6 EM, APZ + PRX 20 mg/day (period II), single oral 3 mg APZ, mean ± SD
[11] = CYP2D6 EM, APZ alone (period I), PRX group, single oral 3 mg APZ, mean ± SD
[12] = CYP2D6 IM, APZ + PRX 20 mg/day (period II), single oral 3 mg APZ, mean ± SD
[13] = CYP2D6 IM, APZ alone (period I), PRX group, single oral 3 mg APZ, mean ± SD
[14] = CYP2D6 EM, APZ + FLV 100 mg/day (period II), single oral 3 mg APZ, mean ± SD
[15] = CYP2D6 EM, APZ alone (period I), FLV group, single oral 3 mg APZ, mean ± SD
[16] = CYP2D6 IM, APZ + FLV 100 mg/day (period II), single oral 3 mg APZ, mean ± SD
[17] = CYP2D6 IM, APZ alone (period I), FLV group, single oral 3 mg APZ, mean ± SD
[18] = male, human, plasma, oral, 3 mg

Fc1ccc([C@@H]2CCNC[C@H]2COc2ccc3c(c2)OCO3)cc1 [PRX, paroxetine]
steady-state blood concentrations [1]: 35 to 43 ng/mL

COCCCC/C(=N\OCCN)c1ccc(C(F)(F)F)cc1 [FLV, fluvoxamine]
increase in blood concentration of CYP3A4 substrates (CYP3A4 [2]): several-fold | effect on the PK of desipramine and metoprolol (CYP2D6 substrates) (CYP2D6 [3]): without significantly affecting | percent inhibition of CYP3A4 by coadministration of FLV (CYP3A4 [4]; CYP2D6 EM subjects): 64% | percent inhibition of CYP3A4 by coadministration of FLV (CYP3A4 [4]; CYP2D6 IM subjects): 48%

O=c1ccc2ccc(OCCCCN3CCN(c4cccc(Cl)c4Cl)CC3)cc2[nH]1 [Dehydroaripiprazole, dehydroaripiprazole]
excretion in urine and feces [5]: almost no | Cmax [6, 10]: 0.9 ± 0.1 ng/mL | tmax [6, 10]: 89.1 ± 38.5 h | AUC ratio (period II/period I) ([6]; CYP2D6 EM): 1.21 | Cmax ratio (period II/period I) ([6]; CYP2D6 EM): 0.67 | t1/2,z ratio (period II/period I) ([6]; CYP2D6 EM): 1.91 | tmax difference (period II − period I) ([6]; CYP2D6 EM): 37.71 h | Cmax [6, 11]: 1.3 ± 0.3 ng/mL | t1/2,z [6, 11]: 86.1 ± 10.7 h | tmax [6, 11]: 51.4 ± 16.6 h | Cmax [6, 12]: 0.8 ± 0.1 ng/mL | tmax [6, 12]: 133.7 ± 27.2 h | AUC ratio (period II/period I) ([6]; CYP2D6 IM): 0.89 | Cmax ratio (period II/period I) ([6]; CYP2D6 IM): 0.88 | t1/2,z ratio (period II/period I) ([6]; CYP2D6 IM): 0.73 | tmax difference (period II − period I) ([6]; CYP2D6 IM): 30.71 h | Cmax [6, 13]: 1.0 ± 0.2 ng/mL | tmax [6, 13]: 103.0 ± 38.7 h | Cmax [7, 14]: 1.6 ± 0.2 ng/mL | t1/2,z [7, 14]: 227.8 ± 63.2 h | tmax [7, 14]: 72.0 ± 0.0 h | AUC ratio (period II/period I) ([7]; CYP2D6 EM): 2.05^a | Cmax ratio (period II/period I) ([7]; CYP2D6 EM): 1.23^a | t1/2,z ratio (period II/period I) ([7]; CYP2D6 EM): 2.00^a | tmax difference (period II − period I) ([7]; CYP2D6 EM): 12.00^b h | Cmax [7, 15]: 1.3 ± 0.3 ng/mL | t1/2,z [7, 15]: 115.0 ± 39.6 h | tmax [7, 15]: 60.0 ± 13.1 h | Cmax [7, 16]: 1.2 ± 0.3 ng/mL | tmax [7, 16]: 157.7 ± 36.3 h | Cmax ratio (period II/period I) ([7]; CYP2D6 IM): 0.95^a | tmax difference (period II − period I) ([7]; CYP2D6 IM): 37.71^b h | Cmax [7, 17]: 1.2 ± 0.3 ng/mL | tmax [7, 17]: 120.0 ± 41.6 h

O=C1CCc2ccc(OCCCCN3CCN(c4cccc(Cl)c4Cl)CC3)cc2N1 [Aripiprazole, aripiprazole]
decrease in CL/F [8]: 27% | percent contribution of CYP2D6 to total CL/F (metabolic activity) of APZ (CYP2D6 [9]; CYP2D6 EM, FLV coadministration group): 40% | percent contribution of CYP2D6 to total CL/F (metabolic activity) of APZ (CYP2D6 [9]; CYP2D6 EM, PRX coadministration group): 62% | percent contribution of CYP2D6 to total CL/F (metabolic activity) of APZ (CYP2D6 [9]; CYP2D6 IM, FLV coadministration group): 18% | percent contribution of CYP2D6 to total CL/F (metabolic activity) of APZ (CYP2D6 [9]; CYP2D6 IM, PRX coadministration group): 24% | decrease in CL/F by coadministration of PRX ([6]; CYP2D6 EM subjects): 58% | increase in Cmax by coadministration of PRX ([6]; CYP2D6 EM subjects): 39% | CL/F [6, 10]: 2.22 ± 0.31 L/h | AUC ratio (period II/period I) ([6]; CYP2D6 EM): 2.40^a | CL/F ratio (period II/period I) ([6]; CYP2D6 EM): 0.42^a | Cmax ratio (period II/period I) ([6]; CYP2D6 EM): 1.39^a | t1/2,z ratio (period II/period I) ([6]; CYP2D6 EM): 1.83^a | CL/F [6, 11]: 5.42 ± 1.25 L/h | decrease in CL/F by coadministration of PRX ([6]; CYP2D6 IM subjects): 23% | CL/F [6, 12]: 1.78 ± 0.20 L/h | AUC ratio (period II/period I) ([6]; CYP2D6 IM): 1.30^a | CL/F ratio (period II/period I) ([6]; CYP2D6 IM): 0.77^a | Cmax ratio (period II/period I) ([6]; CYP2D6 IM): 1.27^a | t1/2,z ratio (period II/period I) ([6]; CYP2D6 IM): 1.21^a | CL/F [6, 13]: 2.32 ± 0.33 L/h | interindividual variability in CL/F ([6]; EM subjects of PRX group, APZ alone): 23 % CV | interindividual variability in CL/F ([6]; EM subjects, coadministration of PRX): 14 % CV | interindividual variability in CL/F ([6]; IM subjects of PRX group, APZ alone): 14 % CV | AUC [6, 18]: 1320 ng·h/mL | Cmax [6, 18]: 14.5 ± 3.4 ng/mL | half-life [6, 18]: 107 ± 18.9 h | tmax ([6]; male, human, plasma, oral, 3 mg, tmax, CYP2D6 IM, APZ alone (period I), PRX group, single oral 3 mg APZ, mean ± SD): 3.3 ± 1.6 h | tmax ([6]; male, human, plasma, oral, tmax, coadministration of APZ with PRX in period II): ~2 h | AUC ([6]; male, human, plasma, po, 3 mg): 582 ± 150 ng·h/mL | Cmax ([6]; male, human, plasma, po, 3 mg): 12.6 ± 2.6 ng/mL | half-life ([6]; male, human, plasma, po, 3 mg): 60.7 ± 9.2 h | CL/F [7, 14]: 2.03 ± 0.46 L/h | AUC ratio (period II/period I) ([7]; CYP2D6 EM): 1.63^a | CL/F ratio (period II/period I) ([7]; CYP2D6 EM): 0.61^a | Cmax ratio (period II/period I) ([7]; CYP2D6 EM): 1.39^a | t1/2,z ratio (period II/period I) ([7]; CYP2D6 EM): 1.44^a | CL/F [7, 15]: 3.30 ± 0.59 L/h | decrease in CL/F by coadministration of fluvoxamine ([7]; CYP2D6 EMs): 39% | CL/F [7, 16]: 1.26 ± 0.35 L/h | AUC ratio (period II/period I) ([7]; CYP2D6 IM): 1.65^a | CL/F ratio (period II/period I) ([7]; CYP2D6 IM): 0.60^a | Cmax ratio (period II/period I) ([7]; CYP2D6 IM): 1.27^a | t1/2,z ratio (period II/period I) ([7]; CYP2D6 IM): 1.49^a | tmax difference (period II − period I) ([7]; CYP2D6 IM): 0.00^b h | CL/F [7, 17]: 2.10 ± 0.69 L/h | decrease in CL/F by coadministration of fluvoxamine ([7]; CYP2D6 IMs): 40% | decrease in CL/F in period II (FLV) compared with period I ([7]; both the IM and EM subjects): approximately 40% | AUC [7, 18]: 1540 ng·h/mL | Cmax [7, 18]: 15.3 ± 3.4 ng/mL | half-life [7, 18]: 105 ± 6.8 h | tmax ([7]; male, human, plasma, oral, 3 mg, tmax, CYP2D6 IM, APZ alone (period I), FLV group, single oral 3 mg APZ, mean ± SD): 3 ± 1.8 h | AUC ([7]; male, human, plasma, po, 3 mg): 935 ± 173 ng·h/mL | Cmax ([7]; male, human, plasma, po, 3 mg): 14.7 ± 2.9 ng/mL
